Assay outcomes deposited in PubChem by Johns Hopkins Ion Channel Center.
An excerpt weighted towards active compounds, which were near 2.9% of everything screened.
TRPC6 inhibitor – blocks the mouse TRPC6 cation channel | HEK293-TRPC6, membrane potential dye, ACh-evoked depolarization; hits give low values | actives 1.1% (n = 310,000) | Q61143 | B-score at 10 µM | AID 2553;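 active means B-score under library mean minus 3 SD, initial fluorescence not abnormally high, positive integrated signal ratio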;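 further: B-score derived from integrated fluorescence ratio over the kinetic read; more negative B-score means stronger inhibition of depolarization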
Kir21 block – Kir2.1 (mouse) channel inhibition. P35561. HEK293-Kir2.1, FluxOR thallium flux fluorescence; hits give low values. B-score at 10 µM. actives 0.85% (n = 310,000). AID 1672;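 active means fluorescence ratio B-score at or below minus 3 SD of library scores, with starting-brightness B-score within 2 SD, cut at about -4.2 in these data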;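 further: channel flux triggered by added potassium and thallium sulfate stimulus; B-score of peak minus minimum fluorescence over baseline after thallium stimulus; more negative B-score means stronger Kir2.1 block with less thallium influx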
TRPC4 act – activators of mouse TRPC4 channel. HEK293 TRPC4beta/mu-opioid, Fluo4 calcium fluorescence; hits give high values. B-score at 10 µM. actives 0.49% (n = 310,000);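 active means B-score above 5 SD of library B-scores, and initial fluorescence ratio not above library mean plus 5 SD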;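 further: positive B-score marks a calcium rise read as TRPC4 activation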
Target sequence (Q9QUQ5 whole entry, looked up): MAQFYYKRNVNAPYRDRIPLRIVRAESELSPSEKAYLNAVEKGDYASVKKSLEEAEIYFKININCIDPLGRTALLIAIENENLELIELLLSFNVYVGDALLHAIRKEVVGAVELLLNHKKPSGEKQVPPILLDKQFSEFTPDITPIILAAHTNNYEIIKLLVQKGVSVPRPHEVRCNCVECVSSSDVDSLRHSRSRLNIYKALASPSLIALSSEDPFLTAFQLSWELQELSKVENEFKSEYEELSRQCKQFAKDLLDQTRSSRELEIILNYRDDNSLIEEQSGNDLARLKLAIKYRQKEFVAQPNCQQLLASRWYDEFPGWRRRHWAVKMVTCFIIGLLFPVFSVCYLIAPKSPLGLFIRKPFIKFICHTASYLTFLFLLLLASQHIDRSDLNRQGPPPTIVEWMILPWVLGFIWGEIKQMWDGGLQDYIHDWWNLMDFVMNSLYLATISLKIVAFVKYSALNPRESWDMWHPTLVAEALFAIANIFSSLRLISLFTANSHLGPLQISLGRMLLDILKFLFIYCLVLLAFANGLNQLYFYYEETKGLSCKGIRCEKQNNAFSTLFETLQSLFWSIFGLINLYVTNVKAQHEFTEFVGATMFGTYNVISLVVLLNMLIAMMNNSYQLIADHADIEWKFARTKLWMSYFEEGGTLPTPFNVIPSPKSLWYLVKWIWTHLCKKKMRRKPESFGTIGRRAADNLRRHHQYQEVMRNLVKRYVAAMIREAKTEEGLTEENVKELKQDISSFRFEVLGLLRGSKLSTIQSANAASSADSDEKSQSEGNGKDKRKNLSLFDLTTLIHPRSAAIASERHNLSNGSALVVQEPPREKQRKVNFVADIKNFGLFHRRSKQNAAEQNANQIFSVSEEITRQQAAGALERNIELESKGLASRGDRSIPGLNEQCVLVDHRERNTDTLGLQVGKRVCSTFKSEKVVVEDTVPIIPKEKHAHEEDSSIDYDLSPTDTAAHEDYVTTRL
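Assay system: HEK293 stable line with TRPC4beta plus mu-opioid receptor; schedule: 45 min room-temperature Fluo4 loading, 110 s read; technique: kinetic Fluo4 calcium fluorescence; evaluation: integrated baseline-normalised fluorescence ratio, converted to per-well B score; controls: buffer (low) and maximal DAMGO (high)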
TRPC4 PAM – allosteric potentiators of mouse TRPC4 channel; B-score at 10 µM; actives 0.42% (n = 310,000); HEK293 TRPC4beta/mu-opioid, DAMGO EC20, Fluo-4 Ca2+ flux; hits give high values; Q9QUQ5;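 active means B-score of calcium response area above 5 SD of library B-scores, with initial fluorescence ratio within 5 SD of library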
TRPC6 act – mouse TRPC6 channel activation; HEK293-TRPC6 membrane potential dye fluorescence; hits give high values; Q61143; B-score at 10 µM; actives 0.13% (n = 310,000);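 active means B-score of the integrated fluorescence ratio above library mean plus 3 SD, and starting fluorescence ratio within library mean plus 5 SD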;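 further: higher score means more depolarization so channel activation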
TRPC4 inh – blocks the mouse TRPC4 cation channel | HEK293 TRPC4beta/mu-opioid, DAMGO-evoked Fluo4 calcium flux; hits give low values | B-score at 10 µM | actives 0.39% (n = 300,000) | AID 2247 | Q9QUQ5;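 active means B-score over 3 SD under the library average, no early fluorescence shift, positive overall ratio signal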
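Assay system: HEK293 cells with stable TRPC4beta plus mu-opioid receptor expression; Probe or stimulus: DAMGO in two steps, submaximal then maximal; Dosing: single-point compound dosing; Measured by: Fluo4 calcium-dye fluorescence, kinetic read; Read-out basis: B score from integrated Fluo4 fluorescence ratio.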
TRPC4 sel inh 2 – second selectivity test of TRPC6 inhibitors: effect on mouse TRPC4 | shares compounds with TRPC6 inhibitor | HEK293 TRPC4/MOR, membrane potential dye fluorescence; channel activated by saturating DAMGO dose | inhibition, % at 10 µM | actives 42% (n = 920);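 active means compounds whose fluorescence signal differed from control wells by over 3 SD, either direction, in both duplicate plates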
TRPC4 spec – tests whether TRPC6 inhibitors also affect mouse TRPC4. HEK293 TRPC4/mu-opioid, membrane potential fluorescence. shares compounds with TRPC6 inhibitor. activity change, negative = inhibition, % at 10 µM. actives 61% (n = 920);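 active means rise or fall in signal beyond 3 SD of buffer-only wells in both replicate plates, either sign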;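 further: integrated kinetic ratio of fluorescence range over baseline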
HEK293 MPD ctr 2-1 – parental HEK293 nonspecific activity of TRPC6 inhibitors, second screen; shares compounds with TRPC6 inhibitor; parental HEK293 membrane potential dye fluorescence; maximal acetylcholine challenge after compound addition; signal change vs control, % at 10 µM; actives 31% (n = 920);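 active means membrane potential signal moving either way by over 3 SD of the maximum-effect control, in both duplicate plates, meaning non-specific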
HEK293 MPD ctr-1 – checks TRPC6 inhibitor effects in parental HEK293 cells; shares compounds with TRPC6 inhibitor; parental HEK293 membrane potential dye fluorescence; membrane potential signal change, % at 10 µM; actives 60% (n = 920); AID 2780;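 active means membrane potential signal shifting up or down by more than 3 SD of buffer-only wells, on both duplicate plates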
HEK293 MPD ctr-2 – checks TRPC6 modulator effects in parental HEK293 cells; shares compounds with TRPC6 inhibitor; membrane potential dye fluorescence; membrane potential signal change, % at 10 µM; actives 51% (n = 2,400); AID 488924;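 active means membrane potential signal moves up or down beyond 5 SD from buffer-only wells, on both duplicate plates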
HEK293 MPD ctr 2-2 – parental HEK293 nonspecific activity of TRPC6 modulators, second screen. shares compounds with TRPC6 inhibitor. membrane potential dye fluorescence; after compound, maximal acetylcholine stimulation. inhibition, % at 10 µM. actives 14% (n = 2,400);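 active means membrane potential signal drops by more than 5 SD from the mean control signal, in both duplicate plates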
TRPC4 ctr mod – mouse TRPC4 off-target activity of TRPC6 modulators; HEK293 TRPC4/mu-opioid, membrane potential fluorescence; percent change from control (negative = decrease, positive = increase), % at 10 µM; actives 69% (n = 2,400); shares compounds with TRPC6 inhibitor;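 active means membrane potential signal moved up or down beyond 5 SD of buffer control wells, in both duplicate plates, actives on both sides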
TRPC4 ctr inh 2 – mouse TRPC4 off-target activity of TRPC6 modulators, second screen | shares compounds with TRPC6 inhibitor | HEK293 TRPC4/mu-opioid, membrane potential dye fluorescence; stimulated with maximal-effect DAMGO | AID 488928 | actives 55% (n = 2,400) | inhibition, % at 10 µM;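 active means drop in membrane potential signal beyond 5 SD of the control wells in both duplicate plates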;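 further: TRPC4 counter screen for TRPC6 hits run under conditions tuned for TRPC6 not TRPC4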
TRPC6 block conf – confirmation of mouse TRPC6 inhibitors; shares compounds with TRPC6 inhibitor; HEK293-TRPC6, membrane potential dye, ACh-evoked depolarization; inhibition, % at 10 µM; actives 43% (n = 3,300); AID 488960;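 active means fluorescence ratio falls more than 5 SD below the full-stimulation control mean, in both duplicate runs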;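 further: integrated fluorescence ratio of peak minus minimum over baseline after agonist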
TRPC6 act confirm – mouse TRPC6 activator confirmation; shares compounds with TRPC6 inhibitor; HEK293-TRPC6 membrane potential dye fluorescence, FDSS; activation, % at 10 µM; actives 11% (n = 2,800); AID 488961;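 active means ratio signal rise beyond 5 SD above unstimulated control wells' mean, seen in both duplicate runs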
A number is an active result.

What do the screens show for `CN1CCN(/N=C/c2ccc(N(C)c3ccccc3)cc2)CC1`?
TRPC6 inhibitor: -7.14; Kir21 block: inactive; TRPC4 act: inactive; TRPC4 PAM: inactive; TRPC6 act: inactive; TRPC4 inh: inactive; HEK293 MPD ctr-2: inactive; HEK293 MPD ctr 2-2: inactive; TRPC4 ctr mod: -11.5%; TRPC4 ctr inh 2: 56.5%; TRPC6 block conf: 63.0%; TRPC6 act confirm: inactive

What do the screens show for `C=CCOc1ccc(C(c2c(C)n(C)n(-c3ccccc3)c2=O)c2c(C)n(C)n(-c3ccccc3)c2=O)cc1`?
TRPC6 inhibitor: inactive; Kir21 block: inactive; TRPC4 act: inactive; TRPC4 PAM: inactive; TRPC6 act: inactive; TRPC4 inh: inactive

Results for COc1ccc(OC)c2c(C)cc(N3CCN(C(=O)c4ccc(F)cc4)CC3)nc12 ?
TRPC6 inhibitor: -5.7; Kir21 block: inactive; TRPC4 act: inactive; TRPC4 PAM: inactive; TRPC6 act: inactive; TRPC4 inh: inactive; HEK293 MPD ctr-2: -244%; HEK293 MPD ctr 2-2: inactive; TRPC4 ctr mod: -44%; TRPC4 ctr inh 2: 42%; TRPC6 block conf: inactive; TRPC6 act confirm: inactive

Results for Cn1nc([N+](=O)[O-])nc1N1CCN(c2ccc(F)cc2)CC1 ?
TRPC6 inhibitor: -7; Kir21 block: inactive; TRPC4 act: inactive; TRPC4 PAM: inactive; TRPC6 act: inactive; TRPC4 inh: inactive; TRPC4 sel inh 2: inactive; TRPC4 spec: inactive; HEK293 MPD ctr 2-1: inactive; HEK293 MPD ctr-1: inactive; TRPC6 block conf: inactive; TRPC6 act confirm: inactive

How did COCCN(C(=O)Cn1nnc2ccccc21)C(C(=O)NC1CCCC1)c1ccc(OC)cc1OC (stereo not drawn) do in these assays?
TRPC6 inhibitor: inactive; Kir21 block: inactive; TRPC4 act: inactive; TRPC4 PAM: inactive; TRPC6 act: 20; TRPC4 inh: inactive; HEK293 MPD ctr-2: 600%; HEK293 MPD ctr 2-2: 194%; TRPC4 ctr mod: 118%; TRPC4 ctr inh 2: inactive; TRPC6 act confirm: 311%

What do the screens show for `Nc1nnc(SCC(=O)OCC(=O)c2ccccc2Br)s1`?
TRPC6 inhibitor: inactive; Kir21 block: inactive; TRPC4 act: inactive; TRPC4 PAM: inactive; TRPC6 act: inactive; TRPC4 inh: inactive
